Sampled rows, rich in hits. Any-hit rate of the full collection: about 2.4%.
Rpn11 inh: Rpn11 (human) deubiquitinase inhibition; O00487; human 26S proteasome, Ub4-pepOG fluorescence polarization; 20S core pre-blocked with epoxomicin; inhibition, % at 20 µM; 360,000 tested, 0.59% active;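 active = inhibition at 20 µM, scaled to each plate's controls, above about 33%, limit read from the data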
HNF4A DNA FP: change in binding of human HNF4 alpha to DNA | P41235 | HNF4a-FITC DNA binding, fluorescence polarization, 1 h | activity change, % at 10 µM | 360,000 tested, 0.3% active | AID 1224865; in the data active = activity change above about 30%, passing the limit was not always enough
Rin1 Abl inh: inhibitors of human Rin1-Abl protein interaction | P00519+Q13671 | TR-FRET Rin1/Abl binding, biochemical | inhibition, % at 7.35 µM | 360,000 tested, 0.4% active | AID 588664; in the data active = inhibition above about 5%, passing the limit was not always enough
Neddylation inh: inhibitors of human cullin neddylation; P61081+Q13564; TR-FRET cullin neddylation, biochemical; inhibition, % at 25 µM; 360,000 tested, 0.58% active; in the data active = inhibition above about 36%
TPT1 inhibitor: inhibitors of Candida albicans tRNA 2'-phosphotransferase TPT1; 300,000 tested, 0.81% active; recombinant caTPT1, FP RNA substrate dephosphorylation; inhibition, % at 5 µM;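 active = inhibition above the mean of all tested compounds plus 3 SD, set per screening campaign, cut at about 24% in these data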;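 also: plate controls were DMSO alone for no effect and ferristatin control at 100 nM for full effect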
CSN inh: blocks human CSN-mediated cullin deneddylation | inhibition, % at 12.5 µM | Purified CSN, SCF-Nedd8-OG deneddylation, fluorescence polarization | AID 651999 | 360,000 tested, 0.38% active;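 active = pattern-corrected inhibition above about 35%, with an unprinted fluorescence ratio check between 0.5 and 1.5, limit read from the data, passing the limit was not always enough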;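 also: 0% = enzyme with substrate and 100% = substrate without enzyme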
Target sequence (Q92905 whole entry, looked up, one chain of several): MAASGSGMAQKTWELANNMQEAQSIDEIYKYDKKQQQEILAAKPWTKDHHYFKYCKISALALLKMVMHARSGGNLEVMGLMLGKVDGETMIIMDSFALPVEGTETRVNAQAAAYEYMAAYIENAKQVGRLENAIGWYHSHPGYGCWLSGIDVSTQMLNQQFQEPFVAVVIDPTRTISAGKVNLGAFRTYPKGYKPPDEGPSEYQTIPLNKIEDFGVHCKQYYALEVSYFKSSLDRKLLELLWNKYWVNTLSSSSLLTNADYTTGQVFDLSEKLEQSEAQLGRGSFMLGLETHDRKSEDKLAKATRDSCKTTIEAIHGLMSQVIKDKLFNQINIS
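Assay system: HEK293T-derived human Csn5 enzyme; quantity: 0.24 nM enzyme; medium: Tris/NaCl/DTT buffer, pH 7.5; also added: substrate SCFSkp2-Nedd8OG, 10 nM; doses: 12.5 µM compound; schedule: 90 min reaction at room temperature; signal: FP; read-out: % inhibition of substrate cleavage by Csn5; benchmarks: substrate-only high control, full reaction low control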
caTPT1 confirm: TPT1 (C. albicans) inhibition, confirmation; shares compounds with TPT1 inhibitor; recombinant caTPT1, fluorescence polarization, RNase T1 coupled; inhibition, % at 5 µM; 2,400 tested, 74% active; AID 2149;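 active = inhibition above the primary screen limit, the mean inhibition of all tested compounds plus 3 SD, cut at about 25% in these data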
RNase T1 inh: counter-screen for TPT1 inhibitors: inhibitors of Aspergillus oryzae RNase T1. shares compounds with TPT1 inhibitor. RNase T1 cleavage, fluorescence polarization, 1536-well. inhibition, % at 5 µM. 2,400 tested, 83% active. AID 2153;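 active = inhibition above the solvent-only control well mean plus 3 SD, limit set per screening run, cut at about 23% in these data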;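 also: plate controls were DMSO wells with enzyme for no effect and wells without RNase T1 for full effect; inhibitors block cleavage so intact labeled substrate keeps polarization high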
The depositor's hits bear a star; i = inactive; . = no result shown; + = active, no number.

SMILES	Rpn11 inh	HNF4A DNA FP	Rin1 Abl inh	Neddylation inh	TPT1 inhibitor	CSN inh	caTPT1 confirm	RNase T1 inh
CC(=O)c1cccc(NS(=O)(=O)c2ccc(-c3cnc(C4CC4)o3)cc2)c1	-4	1	2	-9	28*	-2	7	9
COc1ccc(NC(=O)/C(C#N)=C\c2ccc(N3CCOCC3)o2)cc1	.	217	-18	i	+	14	198*	177*
Cc1nc(SCc2nc3ccc(Cl)cc3[nH]2)c2oc3ccccc3c2n1	32	6	-6	-15	.	2	.	.
CCN(CC)c1ccc(/C=C(/C#N)C(=O)NC(C)C)o1	.	184	-13	-157	169*	149	186*	173*
NNC(=O)c1oc2nc(-c3ccco3)cc(-c3ccco3)c2c1N	14	10	-2	-6	66*	-1	48*	61*
COc1ccc(CNC(=O)/C=C/c2cc([N+](=O)[O-])ccc2OC(F)F)cc1OC	-1	-1	-3	-39	37*	4	7	8
COc1ccc(OC)c(/C=C2\SC(=S)N(C(C(=O)O)c3ccccc3)C2=O)c1 (configuration not stated)	.	10	1	-7	65*	23	61*	72*
c1ccc(-c2cn3nc(-c4ccccc4)c(-c4ccccc4)nc3n2)cc1	-11	0	0	31	34*	8	44*	51*
O=c1cc(O)c2sc(Nc3ccc(F)cc3)nc2[nH]1	35	5	3	10	35*	3	20	29*
CN(C)c1ccc(S(=O)(=O)N2CCCCC2)cc1NC(=O)CN1C(=O)NC2(CCCC2)C1=O	0	1	2	-2	-1	-3	.	.
CN(C)c1ccc(/C=N/NC(=O)c2ccccc2)cc1	0	-2	-1	36	0	9	.	.
Cc1ccccc1-n1c(SCc2c(C)noc2C)nnc1-c1ccncc1	4	3	-3	14	33*	5	11	16
O=C1CCCC/C1=C\Nc1ccc(S(=O)(=O)Nc2cnc3ccccc3n2)cc1	.	10	-1	-4	55*	8	33*	45*
CCN(CC)S(=O)(=O)c1ccc(C(=O)NCc2ccc3c(c2)OCO3)cc1	19	3	1	0	2	-2	.	.
CCOC(=O)/C(=C\C=C1/Sc2cc(OCC)c(OCC)cc2N1CC)C(C)=O	.	-90	-14	-315	147*	-37	123*	123*
COc1cccc(-c2cn3nc(C)c(C)nc3n2)c1	28	8	-1	16	45*	3	45*	55*
N/C(=N\OC(=O)c1ccc([N+](=O)[O-])cc1)c1cccnc1	-5	3	1	-62	-6	-12	.	.
O=C(Nc1ccc(S(=O)(=O)Nc2nccs2)cc1)c1ccncc1	4	-2	4	-3	.	4	.	.
CC1CCCC(NC(=O)CCNS(=O)(=O)c2ccc(Br)cc2)C1C (configuration not stated)	-9	0	5	1	-1	6	.	.
Cc1ccc(C)c(NC(=O)CSc2nc3nc(-c4cccs4)cc(C(F)(F)F)c3c(=O)[nH]2)c1	14	-1	-8	26	0	2	.	.
CN(C)S(=O)(=O)c1ccc(Cl)c(C(=O)OCC(=O)NC(=O)c2cccn2C)c1	7	3	-4	7	125*	-13	10	12
CC(=O)Nc1ccc(/C=C2/Sc3ccccc3C2=O)cc1	14	1	-2	10	44*	5	43*	51*
COc1ccc(-c2cc(C(F)(F)F)c(C#N)c(=O)[nH]2)cc1	1	-1	-2	.	-3	-8	.	.
CCN1CC2=C(OC(N)=C(C#N)C2c2cccs2)/C(=C\c2cccs2)C1 (configuration not stated)	.	5	-3	-11	26*	10	14	21
